Test results as given in ChEMBL document CHEMBL1821604, “Anticancer activity and cDNA microarray studies of a (RS)-1,2,3,5-tetrahydro-4,1-benzoxazepine-3-yl]-6-chloro-9H-purine, and an acyclic (RS)-O,N-acetalic 6-chloro-7H-purine” (Eur J Med Chem, 2011).

Legend:
MCF-10A = assay: Cytotoxicity against human MCF10A cells after 6 days by SRB colorimetric assay; type: cell-based; conditions: 144 h
[1] = Therapeutic index, ratio of IC50 for human MCF10A cells to IC50 for human MCF7 cells; type: cell-based; conditions: MCF10A cells (normal) versus MCF7 cells (cancer), read-out: Ratio IC50
In short: (§1)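 Each cell line grown in DMEM with 10% FBS, 37 °C, 5% CO₂. Cells seeded and allowed 24 h, then drug added in medium (≤0.1% v/v DMSO). Medium and drug renewed at day 3, cells kept 3 more days. Sulforhodamine-B read at 492 nm. IC₅₀ taken from semilog dose-response curves by linear interpolation, triplicate wells, at least twice. Index = IC₅₀ normal line / IC₅₀ cancer line.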

HT-29 = assay: Cytotoxicity against human HT-29 cells after 6 days by SRB colorimetric assay; type: functional, cell-based; conditions: HT-29, 144 h
[2] = Cytotoxicity against rat IEC-6 cells after 6 days by SRB colorimetric assay; type: cell-based; conditions: IEC-6, 144 h
[3] = Therapeutic index, ratio of IC50 for rat IEC-6 cells to IC50 for human HT-29 cells; type: cell-based; conditions: IEC-6 cells (normal) versus HT-29 cells (cancer), read-out: Ratio IC50; in short: as §1
MCF7 = assay: Induction of apoptosis in human MCF7 cells at IC50 after 48 hrs using annexin V-FITC staining by flow cytometry; type: functional

| Compound | IC50 (MCF-10A) [nM] | selectivity ratio [1] | IC50 (HT-29) [nM] | IC50 [2] [nM] | selectivity ratio [3] | Activity (MCF7) [%] |
| --- | --- | --- | --- | --- | --- | --- |
| O=c1[nH]cc(F)c(=O)[nH]1 [FLUOROURACIL] | 730 | 0.17 | 1080 | 660 | 0.61 |  |
| CC(=O)O[C@H]1C(=O)[C@@]2(C)[C@H]([C@H](OC(=O)c3ccccc3)[C@]3(O)C[C@H](OC(=O)[C@H](O)[C@@H](NC(=O)c4ccccc4)c4ccccc4)C(C)=C1C3(C)C)[C@]1(OC(C)=O)CO[C@@H]1C[C@@H]2O [PACLITAXEL] |  |  |  |  |  | 43 |
